Assay results from ChEMBL document CHEMBL4350961, “Discovery of Pyrrolo[3,2- d]pyrimidin-4-one Derivatives as a New Class of Potent and Cell-Active Inhibitors of P300/CBP-Associated Factor Bromodomain” (J Med Chem, 2019).
Active and inactive are the calls of the source. No cut-off for these calls is given here.

How the values were obtained:
[1] = target: Bromodomain-containing protein 9 (Homo sapiens) (UniProt Q9H8M2); assay: Binding affinity to human N-terminal His-tagged BRD9 assessed as change in melting temperature at 10 uM by SYPRO orange dye-based fluorescence assay
Chain of Bromodomain-containing protein 9 (Homo sapiens) (Q9H8M2 whole entry): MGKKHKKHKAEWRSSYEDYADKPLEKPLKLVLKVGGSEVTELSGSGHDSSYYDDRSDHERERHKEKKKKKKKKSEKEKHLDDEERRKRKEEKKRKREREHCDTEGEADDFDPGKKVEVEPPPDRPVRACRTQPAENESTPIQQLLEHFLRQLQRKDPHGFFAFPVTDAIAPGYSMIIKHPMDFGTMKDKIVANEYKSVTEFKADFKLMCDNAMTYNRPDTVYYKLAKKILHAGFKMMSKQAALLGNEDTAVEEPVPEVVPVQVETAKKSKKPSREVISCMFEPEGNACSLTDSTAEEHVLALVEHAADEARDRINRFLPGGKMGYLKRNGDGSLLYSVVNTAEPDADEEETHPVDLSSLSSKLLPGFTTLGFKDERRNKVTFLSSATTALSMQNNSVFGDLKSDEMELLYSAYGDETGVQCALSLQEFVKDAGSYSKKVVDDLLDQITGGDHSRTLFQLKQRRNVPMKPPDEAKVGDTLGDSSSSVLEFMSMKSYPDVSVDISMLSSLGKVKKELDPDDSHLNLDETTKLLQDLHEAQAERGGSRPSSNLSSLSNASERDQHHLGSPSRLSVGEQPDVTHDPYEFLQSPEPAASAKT
Outline: (§1)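 Thermal shift with His-tagged human bromodomain at 2 μM final in 10 mM HEPES pH 7.5, 500 mM NaCl. Compound at 10 μM final with 0.1% DMSO; SYPRO Orange at 1:1000. Equilibrated 3 min at 25 °C, then heated from 25 to 95 °C at 1 °C/min. Melting temperature shift taken from fluorescence; at least duplicate.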

Peregrin (Homo sapiens) = Peregrin (Homo sapiens) (UniProt P55201); assay: Binding affinity to human N-terminal His-tagged BRPF1 assessed as change in melting temperature at 10 uM by SYPRO orange dye-based fluorescence assay; outline: as §1
[2] = target: Bromodomain-containing protein 2 (Homo sapiens) (UniProt P25440); assay: Binding affinity to human partial length BRD2 bromodomain 1 long isoform (K71 to N194 residues) expressed in bacterial expression system at 1 uM by BROMOscan assay
Outline: (§2)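 BROMOscan bromodomain cross-screen run by an outside service, compound at 1 µM against 32 recombinant bromodomains. Binding given as percent of control.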

[3] = target: Bromodomain-containing protein 3 (Homo sapiens) (UniProt Q15059); assay: Binding affinity to human partial length BRD3 bromodomain 1 (P24 to E144 residues) expressed in bacterial expression system at 1 uM by BROMOscan assay; outline: as §2
[4] = target: Protein polybromo-1 (Homo sapiens) (UniProt Q86U86); assay: Binding affinity to human partial length PBRM1 bromodomain 2 (S178 to E291 residues) expressed in bacterial expression system at 1 uM by BROMOscan assay; outline: as §2
Chain of Protein polybromo-1 (Homo sapiens) (Q86U86 whole entry, the tested form may be a part): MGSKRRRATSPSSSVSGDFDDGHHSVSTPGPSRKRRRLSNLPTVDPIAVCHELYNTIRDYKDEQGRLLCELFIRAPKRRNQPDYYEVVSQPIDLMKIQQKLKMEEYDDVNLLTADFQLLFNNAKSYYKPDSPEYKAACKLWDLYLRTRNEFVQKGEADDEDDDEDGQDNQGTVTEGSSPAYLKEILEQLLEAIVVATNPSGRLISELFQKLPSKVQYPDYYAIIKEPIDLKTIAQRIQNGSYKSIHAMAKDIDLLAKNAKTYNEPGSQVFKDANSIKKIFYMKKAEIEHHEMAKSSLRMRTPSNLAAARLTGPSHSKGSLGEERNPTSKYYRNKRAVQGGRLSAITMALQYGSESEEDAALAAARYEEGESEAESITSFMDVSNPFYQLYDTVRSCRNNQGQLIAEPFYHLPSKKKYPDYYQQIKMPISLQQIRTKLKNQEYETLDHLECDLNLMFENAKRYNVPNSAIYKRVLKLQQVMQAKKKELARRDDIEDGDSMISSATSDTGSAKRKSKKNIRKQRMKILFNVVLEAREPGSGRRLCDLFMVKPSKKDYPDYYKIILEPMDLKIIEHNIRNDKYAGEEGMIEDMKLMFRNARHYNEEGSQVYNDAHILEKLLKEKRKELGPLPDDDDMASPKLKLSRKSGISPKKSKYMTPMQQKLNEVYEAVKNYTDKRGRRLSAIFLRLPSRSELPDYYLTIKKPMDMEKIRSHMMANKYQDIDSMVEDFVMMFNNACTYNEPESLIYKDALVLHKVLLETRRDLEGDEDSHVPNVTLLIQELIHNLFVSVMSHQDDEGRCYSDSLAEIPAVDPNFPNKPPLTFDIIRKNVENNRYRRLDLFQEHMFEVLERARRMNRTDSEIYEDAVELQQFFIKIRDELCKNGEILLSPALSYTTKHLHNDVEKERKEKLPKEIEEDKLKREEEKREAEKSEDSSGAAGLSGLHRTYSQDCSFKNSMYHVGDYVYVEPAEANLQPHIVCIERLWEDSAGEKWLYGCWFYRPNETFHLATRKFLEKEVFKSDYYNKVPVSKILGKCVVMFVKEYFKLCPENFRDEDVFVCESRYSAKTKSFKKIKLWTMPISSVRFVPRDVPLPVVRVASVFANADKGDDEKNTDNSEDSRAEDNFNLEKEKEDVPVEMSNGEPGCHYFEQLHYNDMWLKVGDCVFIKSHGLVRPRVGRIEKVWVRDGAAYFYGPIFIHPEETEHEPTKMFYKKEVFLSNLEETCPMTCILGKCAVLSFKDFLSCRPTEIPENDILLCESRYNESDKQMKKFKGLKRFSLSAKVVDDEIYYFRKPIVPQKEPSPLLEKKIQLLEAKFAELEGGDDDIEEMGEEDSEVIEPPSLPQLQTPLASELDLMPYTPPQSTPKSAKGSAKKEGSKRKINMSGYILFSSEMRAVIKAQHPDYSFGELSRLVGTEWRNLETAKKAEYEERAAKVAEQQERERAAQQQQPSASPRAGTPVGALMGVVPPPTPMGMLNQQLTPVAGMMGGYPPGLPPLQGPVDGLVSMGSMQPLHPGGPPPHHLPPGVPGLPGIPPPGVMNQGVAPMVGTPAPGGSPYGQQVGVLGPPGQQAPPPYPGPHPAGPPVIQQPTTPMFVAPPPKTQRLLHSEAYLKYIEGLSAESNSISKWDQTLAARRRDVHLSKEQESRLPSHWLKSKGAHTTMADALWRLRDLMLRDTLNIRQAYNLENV

[5] = AUC (0 to t) in Sprague-Dawley rat at 10 mg/kg, po administered via gavage by LC-MS/MS analysis; assay type: ADME, organism-based; settings: in vivo
Outline: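 Serial jugular blood samples taken at designated times and spun to plasma at 4 ℃. Plasma mixed with acetonitrile holding internal standard, then LC-MS/MS. Parameters from noncompartmental fitting.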

[6] = target: 5'-AMP-activated protein kinase catalytic subunit alpha-1 (Homo sapiens) (UniProt Q13131); assay: Inhibition of recombinant full-length human AMPKalpha1 at 10 uM using AMARAASAAALARRR as substrate measured after 40 mins in presence of [gamma33P]ATP by scintillation counting method
[7] = target: Tyrosine-protein kinase ABL2 (Homo sapiens) (UniProt P42684); assay: Inhibition of recombinant human ARG (38 to end residues) at 10 uM using EAIYAAPFAKKK as substrate measured after 40 mins in presence of [gamma33P]ATP by scintillation counting method
[8] = target: Cyclin-dependent kinase-like 1 (Homo sapiens) (UniProt Q00532); assay: Inhibition of recombinant human CDKL1 (1 to 303 residues) at 10 uM using RRRFRPASPLRGP as substrate measured after 120 mins in presence of [gamma33P]ATP by scintillation counting method
[9] = test system: Serine/threonine-protein kinase B-raf (Homo sapiens), P15056 [V600E]; assay: Inhibition of recombinant human BRAF V599E mutant (416 to end residues) at 10 uM using myelin basic protein as substrate measured after 40 mins in presence of [gamma33P]ATP by scintillation counting method
[10] = target: CDK4/Cyclin D3 (Homo sapiens) (UniProt P11802+P30281); assay: Inhibition of recombinant full-length human CDK4/cyclinD3 at 10 uM using Rb fragment as substrate measured after 40 mins in presence of [gamma33P]ATP by scintillation counting method; assay type: protein-complex assay
[11] = target: Receptor-type tyrosine-protein kinase FLT3 (Homo sapiens) (UniProt P36888); assay: Inhibition of recombinant human Flt3 (564 to end residues) at 10 uM using EAIYAAPFAKKK as substrate measured after 40 mins in presence of [gamma33P]ATP by scintillation counting method
[12] = target: Insulin receptor (Homo sapiens) (UniProt P06213); assay: Inhibition of recombinant human activated IR (1005 to 1310 residues) at 10 uM using KKKSPGEYVNIEFG as substrate measured after 40 mins in presence of [gamma33P]ATP by scintillation counting method
[13] = target: Interleukin-1 receptor-associated kinase 1 (Homo sapiens) (UniProt P51617); assay: Inhibition of recombinant human IRAK1 (194 to end residues) at 10 uM using myelin basic protein as substrate measured after 40 mins in presence of [gamma33P]ATP by scintillation counting method
[14] = target: LIM domain kinase 2 (Homo sapiens) (UniProt P53671); assay: Inhibition of recombinant human LIMK2 at 10 uM by radiometric method
Homo sapiens = species: Homo sapiens; assay: Inhibition of recombinant human MAPKAPK2 A399G mutant (46 to end residues) at 10 uM using KKLNRTLSVA as substrate measured after 40 mins in presence of [gamma33P]ATP by scintillation counting method
[15] = target: Platelet-derived growth factor receptor alpha (Homo sapiens) (UniProt P16234); assay: Inhibition of recombinant human PDGFRalpha (550 to end residues) at 10 uM using poly(Glu, Tyr) 4:1 as substrate measured after 40 mins in presence of [gamma33P]ATP by scintillation counting method
Chain of Platelet-derived growth factor receptor alpha (Homo sapiens) (P16234 whole entry): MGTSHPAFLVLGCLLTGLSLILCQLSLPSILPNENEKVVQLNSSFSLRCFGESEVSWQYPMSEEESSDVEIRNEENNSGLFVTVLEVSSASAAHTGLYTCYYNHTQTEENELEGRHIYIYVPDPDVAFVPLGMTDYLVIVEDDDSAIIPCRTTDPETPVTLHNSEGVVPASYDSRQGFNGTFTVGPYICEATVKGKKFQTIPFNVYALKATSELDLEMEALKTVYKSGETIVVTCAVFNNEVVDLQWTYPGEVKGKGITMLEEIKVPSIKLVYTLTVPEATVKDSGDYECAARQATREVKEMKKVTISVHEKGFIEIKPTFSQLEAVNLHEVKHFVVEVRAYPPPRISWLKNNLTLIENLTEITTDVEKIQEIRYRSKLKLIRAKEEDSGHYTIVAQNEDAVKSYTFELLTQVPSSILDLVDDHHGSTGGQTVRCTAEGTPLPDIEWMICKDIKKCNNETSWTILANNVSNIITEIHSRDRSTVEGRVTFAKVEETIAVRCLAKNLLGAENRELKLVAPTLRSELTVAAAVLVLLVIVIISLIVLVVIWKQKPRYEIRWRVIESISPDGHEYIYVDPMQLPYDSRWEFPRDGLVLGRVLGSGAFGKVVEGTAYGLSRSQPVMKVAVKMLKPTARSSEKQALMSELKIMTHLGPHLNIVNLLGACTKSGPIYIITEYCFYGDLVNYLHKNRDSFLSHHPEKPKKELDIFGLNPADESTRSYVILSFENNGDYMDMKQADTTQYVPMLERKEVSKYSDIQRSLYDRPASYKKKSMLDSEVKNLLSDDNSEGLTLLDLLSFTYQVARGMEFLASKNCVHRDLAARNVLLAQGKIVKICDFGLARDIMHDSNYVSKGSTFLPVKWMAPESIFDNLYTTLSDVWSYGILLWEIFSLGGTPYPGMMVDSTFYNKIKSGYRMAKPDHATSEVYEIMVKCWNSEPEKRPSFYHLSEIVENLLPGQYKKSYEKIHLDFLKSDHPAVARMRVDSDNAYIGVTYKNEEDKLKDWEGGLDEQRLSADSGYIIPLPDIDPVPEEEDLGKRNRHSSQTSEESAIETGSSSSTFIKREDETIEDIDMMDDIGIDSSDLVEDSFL

[16] = test system: Platelet-derived growth factor receptor alpha (Homo sapiens), P16234 [V561D]; assay: Inhibition of recombinant human PDGFRalpha V561D mutant (550 to end residues) at 10 uM using GGMEDIYFEFMGGKKK as substrate measured after 40 mins in presence of [gamma33P]ATP by scintillation counting method
Chain of Platelet-derived growth factor receptor alpha (Homo sapiens), P16234 [V561D] (P16234 whole entry V561D, the tested form may be a part): as the sequence (P16234 whole entry) above, with V561D counted along it

[17] = target: STE20-like serine/threonine-protein kinase (Homo sapiens) (UniProt Q9H2G2); assay: Inhibition of human SLK (1 to 373 residues) using RLGRDKYKTLRQIRQ as substrate measured after 40 mins in presence of [gamma33P]ATP by scintillation counting method
Chain of STE20-like serine/threonine-protein kinase (Homo sapiens) (Q9H2G2 whole entry, looked up, the tested form may be a part): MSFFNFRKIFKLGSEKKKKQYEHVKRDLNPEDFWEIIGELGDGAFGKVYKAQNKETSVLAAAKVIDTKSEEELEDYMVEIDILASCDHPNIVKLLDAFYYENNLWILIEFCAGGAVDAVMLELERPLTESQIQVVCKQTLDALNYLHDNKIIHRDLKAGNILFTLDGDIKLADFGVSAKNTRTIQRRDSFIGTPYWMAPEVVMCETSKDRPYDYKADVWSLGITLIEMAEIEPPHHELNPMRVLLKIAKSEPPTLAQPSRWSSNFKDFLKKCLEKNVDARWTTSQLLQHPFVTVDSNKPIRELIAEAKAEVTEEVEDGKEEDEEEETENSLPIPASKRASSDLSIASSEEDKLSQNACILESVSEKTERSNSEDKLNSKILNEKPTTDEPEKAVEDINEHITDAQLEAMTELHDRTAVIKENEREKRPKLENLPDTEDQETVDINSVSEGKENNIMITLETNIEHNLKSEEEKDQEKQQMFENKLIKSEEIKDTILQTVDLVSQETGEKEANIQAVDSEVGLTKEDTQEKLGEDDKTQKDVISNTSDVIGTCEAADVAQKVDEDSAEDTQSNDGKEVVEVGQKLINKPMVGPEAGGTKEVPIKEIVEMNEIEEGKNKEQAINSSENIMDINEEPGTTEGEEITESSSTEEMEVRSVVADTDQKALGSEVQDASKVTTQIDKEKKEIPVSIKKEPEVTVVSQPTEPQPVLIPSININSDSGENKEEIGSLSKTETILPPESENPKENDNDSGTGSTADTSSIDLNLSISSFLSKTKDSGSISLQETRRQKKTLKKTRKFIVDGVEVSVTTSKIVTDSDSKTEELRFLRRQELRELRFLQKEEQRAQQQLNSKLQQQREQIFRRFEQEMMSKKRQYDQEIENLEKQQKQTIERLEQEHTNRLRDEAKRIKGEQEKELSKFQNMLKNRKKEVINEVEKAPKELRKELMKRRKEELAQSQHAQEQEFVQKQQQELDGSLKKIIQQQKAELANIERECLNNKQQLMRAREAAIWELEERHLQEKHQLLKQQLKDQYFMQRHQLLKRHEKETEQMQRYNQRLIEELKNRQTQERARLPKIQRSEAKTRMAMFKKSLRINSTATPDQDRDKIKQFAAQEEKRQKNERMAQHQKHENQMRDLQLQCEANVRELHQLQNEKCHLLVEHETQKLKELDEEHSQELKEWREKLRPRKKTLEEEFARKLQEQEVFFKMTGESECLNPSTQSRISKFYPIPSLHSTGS
Outline: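 Kinase panel of 422 kinases screened by Eurofins KinaseProfiler at a single test-compound concentration of 10 µM.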

[18] = target: Serine/threonine-protein kinase TAO1 (Homo sapiens) (UniProt Q7L7X3); assay: Inhibition of human TAO1 (1 to 327 residues) using myelin basic protein as substrate measured after 40 mins in presence of [gamma33P]ATP by scintillation counting method
[19] = target: Testis-specific serine/threonine-protein kinase 3 (Homo sapiens) (UniProt Q96PN8); assay: Inhibition of recombinant full-length human TSSK3 at 10 uM using AMARAASAAALARRR as substrate measured after 40 mins in presence of [gamma33P]ATP by scintillation counting method
Chain of Testis-specific serine/threonine-protein kinase 3 (Homo sapiens) (Q96PN8 whole entry, the tested form may be a part): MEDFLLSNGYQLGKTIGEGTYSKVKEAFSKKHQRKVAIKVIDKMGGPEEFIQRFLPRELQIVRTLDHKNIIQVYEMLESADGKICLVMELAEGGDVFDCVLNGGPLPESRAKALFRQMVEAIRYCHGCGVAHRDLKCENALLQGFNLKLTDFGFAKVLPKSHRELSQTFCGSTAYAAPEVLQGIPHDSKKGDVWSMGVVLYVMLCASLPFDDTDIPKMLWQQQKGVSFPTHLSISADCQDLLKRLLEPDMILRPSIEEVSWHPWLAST

[20] = target: Serine/threonine-protein kinase WNK2 (Homo sapiens) (UniProt Q9Y3S1); assay: Inhibition of human WNK2 (166 to 489 residues) using myelin basic protein as substrate measured after 40 mins in presence of [gamma33P]ATP by scintillation counting method
[21] = target: Phosphatidylinositol 4-phosphate 5-kinase type-1 alpha (Homo sapiens) (UniProt Q99755); assay: Inhibition of recombinant full-length human PIP5K1alpha at 10 uM using phosphatidylinositol 4-phosphate as substrate measured after 40 mins by HTRF assay

Question: For `CN1C[C@H](Nc2nc3cc[nH]c3c(=O)n2C)C[C@H](c2ccc3c(c2)OCCO3)C1`, which ΔTm [1] is on record?
Answer: 2.1 °C

Question: And the ΔTm (Peregrin (Homo sapiens))?
Answer: 2.6 °C

Question: What about the Activity [2] of the same compound?
Answer: inactive

Question: And the Activity [3]?
Answer: inactive

Question: What about the Activity [4] of the same compound?
Answer: inactive

Question: And the AUC(0-t) [5]?
Answer: 2480 ng·h/mL

Question: What about the inhibition [6] of the same compound?
Answer: inactive

Question: And the inhibition [7]?
Answer: inactive

Question: And the inhibition [8]?
Answer: inactive

Question: What about the inhibition [9] of the same compound?
Answer: inactive

Question: What about the inhibition [10] of the same compound?
Answer: inactive

Question: And the inhibition [11]?
Answer: inactive

Question: And the inhibition [12]?
Answer: inactive

Question: What about the inhibition [13] of the same compound?
Answer: inactive

Question: What about the inhibition [14] of the same compound?
Answer: inactive

Question: And the inhibition (Homo sapiens)?
Answer: inactive

Question: And the inhibition [15]?
Answer: inactive

Question: What about the inhibition [16] of the same compound?
Answer: inactive

Question: And the inhibition [17]?
Answer: inactive

Question: And the inhibition [18]?
Answer: inactive

Question: What about the inhibition [19] of the same compound?
Answer: inactive

Question: And the inhibition [20]?
Answer: inactive

Question: And the inhibition [21]?
Answer: inactive
